Fewer inactive variants are shown than the library holds.
B1: tRNA (parent)
chain: GUUCCGUUGGCGUAAUGGUAACGCGUCUCCCUCCUAAGGAGAAGACUGCGGGUUCGAGUCCCGUACGGAACG

Variants of: B1
Assay: yeast fitness relative to wild type (ratio to wild type); higher = fitter; tRNA-Arg(CCU), competitive growth, 37 C, YPD
Procedure, shortened: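 Variants of the tRNA-Arg(CCU) gene, chemically synthesised with a 3% per-site mutation rate at 69 sites, were placed at the native genomic locus in Saccharomyces cerevisiae. The pooled strains were competed in YPD at 37°C for 24 hours in six parallel replicates. Gene amplicons from the start population and from each end population were read by 100-nucleotide paired-end sequencing. Darwinian fitness relative to wild type came from changes in genotype frequencies; genotypes needed ≥ 100 starting reads, and estimates < 0.5 were set to 0.5.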

Variant	yeast fitness
U32A C34U C55G C62U G68C	≤ 0.5
C31U C46A A65C	0.73
C31U A36U A69C	0.591
C31U C46A A69C	0.757
U32C A36C G52C C66U	≤ 0.5
C31G G52A U59A	≤ 0.5
U32C A37U G56C A57U	≤ 0.5
U32A G39A C49G	≤ 0.5
C31U U47C	0.934
C31U U32C C34U A57C	≤ 0.5
C31U G44A A45U A57G	0.537
U32C A42C G44C G52C	0.548
U32A C34G	≤ 0.5
C31U C46U G51A A65C	0.643
U32A C46A U53A	≤ 0.5
U32A A37U A45C	≤ 0.5
C31G G44U A70C	≤ 0.5
C31G U35A A65U	0.622
C31U U35C A40G	≤ 0.5
C31U A45C U47C A70U	≤ 0.5
C31U G48A A65G	0.917
C31U G63A A69C	0.748
U32A A40C A69C	0.562
C31U C66U G67A	0.596

Variant	yeast fitness
U32C A42C G44A U53A	≤ 0.5
C31G G48C G58A	0.821
C31U A40G A42C G44A A45U	≤ 0.5
C31U A40U U59C A70U	≤ 0.5
U32A G38C	0.652
C31U A43G C66U	0.724
C31U C33A G50A A65G	≤ 0.5
C31U U54G C55U	0.566
C31U A45U A69U	1
C31G G63C	0.614
C31U U47G G58C C62U	0.552
C31G G51C G56A U64A	≤ 0.5
U32C A40U U59C	0.718
C31U U54G	0.535
U32C A42G	0.861
U32C A42C	0.866
C31G U54C	0.798
C31U A40C G56A A57U	≤ 0.5
C31U A57C G58A A69G	0.554
C31G U32A G56C	0.6
U32A A43G U53A	≤ 0.5
C31G G67U A69C	0.526
C31U A42U	0.957
C31G U32A	0.766

Variant	yeast fitness
C31G U32G	0.556
C31U U32A U35C	0.593
C31U A40C A65C	0.817
C31U G52C	0.661
U32A C46A	0.683
U32A C46U	0.623
C31U U35C	0.851
U32C A40G A70C	0.634
U32C A40C G48C	≤ 0.5
C31U C49G C60A	≤ 0.5
U32A C33G C46U	≤ 0.5
C31U A36G	0.857
C31U A36U	0.591
U32A U54C C55U	≤ 0.5
C31U A37G U54A	≤ 0.5
C31U A45U G56C	≤ 0.5
C31G G58A	0.785
C31U A43U G48A U53A C62U	≤ 0.5
C31U C33U A37C C55U	≤ 0.5
C31U A37U C46A C49A C55A C66G	0.663
C31U A37C G63A	≤ 0.5
C31U G39A A57C	≤ 0.5
C31G G48A	0.925
C31U A45U C55U	≤ 0.5

Variant	yeast fitness
C31U C46G G50U C61U	≤ 0.5
U32A G50A	0.783
U32A C46A A65G C66A G68C	≤ 0.5
C31U A37G C62G	0.517
U32A G58A A70C	0.513
C31U A43C U54C A65C	≤ 0.5
U32A A42G	0.655
U32A C61G G68C	0.601
C31U G48A C61G C62A	0.602
C31G U32A U53G	0.646
C31U C33U A42C C49U	≤ 0.5
U32A C34A A65C	0.523
C31U A37U	0.744
C31U A37G	0.69
C31U A42G C62U	0.583
C31U G67U	0.952
C31U G67A	0.97
U32A C49G C55U	≤ 0.5
C31U G58A U59A	0.672
C31G U64A A69C	≤ 0.5
U32C A40U A70U	0.784
C31U G44A A45U U47C	0.607
U32A G39A U54A C66A	≤ 0.5
U32A G67C	0.732

Variant	yeast fitness
U32A A45U U54G	≤ 0.5
C31G G50A	0.837
C31G G50C	0.738
C31G G52C A57U	0.599
C31U G44A C46U	0.629
C31U G44C	0.826
C31U U59A G63A	0.683
C31U C34U	0.748
C31U C34G	0.591
U32A G52A	≤ 0.5
U32A A43C C49A	0.542
C31U U35A A37G A40C U47C U64G	0.512
C31U C49G G52A C62U	≤ 0.5
C31G U35A	0.659
C31U A36C G38A	0.558
C31U A42U A70U	1.14
U32A G58A	0.781
C31G G52C	0.531
C31G G52A	0.755
C31U A36U G51A A70U	0.693
U32A A40G G50A C61G	0.787
C31U C66U	1.03
U32C A40U C46A A65U	0.589
C31U A43U	1.11

Variant	yeast fitness
C31U A43C	1.17
C31U C60A A69U	0.506
C31U A36U A43C C55G	≤ 0.5
C31U U32G C33G	0.591
U32A A42U C61G C62U	0.661
U32C A42U G44C U54A	≤ 0.5
C31U A37C U64A	≤ 0.5
C31U C33A C46A	0.596
C31U G38A	0.81
C31U A40G A70U	0.55
C31U A42C G67A	0.628
U32A G39A	0.792
C31U A42C G44A A45U	0.55
U32A A37C C55G	0.503
U32A A37G G48A C60G G68A	≤ 0.5
C31U A37C A43U G50C A57G	0.586
C31U C60A	0.563
C31U C60G	0.696
C31U A43U G48A A57U G67C	≤ 0.5
U32A G41C C49G C55U	≤ 0.5
C31U G50C	0.955
C31U U59A C60G	0.516
U32A C33A A43U C62U	≤ 0.5
U32A C61G A70U	≤ 0.5

Variant	yeast fitness
U32A C33A C46G	≤ 0.5
C31G U59G	0.734
C31G U59C	0.871
C31U C34U A57C	≤ 0.5
U32A C46A G58A	≤ 0.5
U32A A43G U53A G68A	≤ 0.5
C31U A42G G50A	0.629
U32A U53A	≤ 0.5
C31U C33G C61A	0.65
U32A C46A A57G	0.614
C31U A70G	1.1
C31U U32G	0.662
C31U U32A	0.661
C31U C49U C61G	0.638
U32C A36U G38A G50A G67A	≤ 0.5
C31U C46U	1.02
U32C A42U C62G	0.578
U32A G56A A69U	0.554
C31U C49U C66A G67A	≤ 0.5
U32A C33A A43U C55U	≤ 0.5
U32A A42C A57G A70C	≤ 0.5
U32A C66U	0.834
C31U A36C A45C C61G	≤ 0.5

From the RNAGym collection of RNA variant scans (doi:10.1126/science.aae0568)
